Data from ChEMBL document CHEMBL1781963, “Discovery of novel hepatoselective HMG-CoA reductase inhibitors for treating hypercholesterolemia: a bench-to-bedside case study on tissue selective drug distribution” (Bioorg Med Chem Lett, 2011).

What was measured:
OATP1B2 = molecular target: T1, OATP1B2 (Rattus norvegicus, UniProt Q9QZX8); assay: Drug uptake by rat hepatic OATP1B2 transporters expressed in CHO cells at 10 uM relative to wild type CHO cells; type: ADME, cell-based; conditions: CHO cells expressing rat OATP1B2, read-out: FC
T1 sequence (Q9QZX8 whole entry): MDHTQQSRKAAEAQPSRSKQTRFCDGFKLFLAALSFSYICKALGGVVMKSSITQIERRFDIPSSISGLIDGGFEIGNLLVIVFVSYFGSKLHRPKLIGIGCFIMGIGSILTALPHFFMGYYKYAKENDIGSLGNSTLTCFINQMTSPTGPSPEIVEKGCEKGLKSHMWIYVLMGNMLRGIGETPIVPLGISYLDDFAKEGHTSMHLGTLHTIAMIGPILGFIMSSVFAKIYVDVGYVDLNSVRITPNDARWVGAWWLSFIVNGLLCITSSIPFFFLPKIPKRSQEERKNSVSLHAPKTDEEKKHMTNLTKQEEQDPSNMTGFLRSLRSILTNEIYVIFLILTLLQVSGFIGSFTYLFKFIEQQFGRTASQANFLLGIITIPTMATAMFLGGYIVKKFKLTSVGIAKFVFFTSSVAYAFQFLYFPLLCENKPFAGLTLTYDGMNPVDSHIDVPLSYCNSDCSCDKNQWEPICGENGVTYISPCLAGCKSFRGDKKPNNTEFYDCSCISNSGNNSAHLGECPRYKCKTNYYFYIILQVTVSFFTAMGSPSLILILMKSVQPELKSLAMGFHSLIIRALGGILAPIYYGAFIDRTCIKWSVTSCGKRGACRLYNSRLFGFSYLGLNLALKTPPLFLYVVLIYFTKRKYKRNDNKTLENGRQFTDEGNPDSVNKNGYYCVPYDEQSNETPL
Outline: (§1)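 Individual hepatic OATP transporters were over-expressed in CHO or HEK293 cells: rat rOatp1a1, rOatp1a4 and rOatp1b2, and human hOATP1B1, hOATP1B3 and hOATP2B1. Substrate uptake is expressed as fold difference relative to the wild-type parental line. Rosuvastatin/pravastatin served as positive control and midazolam as negative control in each assay.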

OATP1A4 = molecular target: T2, OATP1A4 (Rattus norvegicus, UniProt O35913); assay: Drug uptake by rat hepatic OATP1A4 transporters expressed in CHO cells at 10 uM relative to wild type CHO cells; type: ADME, cell-based; conditions: CHO cells expressing rat OATP1A4, read-out: FC; outline: as §1
T2 sequence (O35913 whole entry): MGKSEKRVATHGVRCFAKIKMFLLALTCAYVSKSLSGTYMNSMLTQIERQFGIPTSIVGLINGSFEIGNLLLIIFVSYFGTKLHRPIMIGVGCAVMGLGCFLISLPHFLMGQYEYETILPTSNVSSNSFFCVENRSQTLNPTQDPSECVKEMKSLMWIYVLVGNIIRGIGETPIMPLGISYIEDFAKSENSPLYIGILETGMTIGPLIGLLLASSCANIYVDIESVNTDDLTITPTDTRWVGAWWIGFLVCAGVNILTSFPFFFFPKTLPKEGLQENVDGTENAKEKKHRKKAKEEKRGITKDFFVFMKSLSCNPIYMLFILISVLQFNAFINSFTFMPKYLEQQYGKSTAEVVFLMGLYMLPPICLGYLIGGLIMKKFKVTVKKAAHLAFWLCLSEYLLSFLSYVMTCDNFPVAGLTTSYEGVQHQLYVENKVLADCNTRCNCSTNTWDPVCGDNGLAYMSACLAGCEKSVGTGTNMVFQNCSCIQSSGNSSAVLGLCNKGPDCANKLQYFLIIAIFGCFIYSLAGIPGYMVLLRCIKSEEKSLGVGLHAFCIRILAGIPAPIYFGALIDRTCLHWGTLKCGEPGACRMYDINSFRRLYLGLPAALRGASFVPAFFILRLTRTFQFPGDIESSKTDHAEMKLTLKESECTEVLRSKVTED

OATP2B1 = molecular target: T3, OATP2B1 (Homo sapiens, UniProt O94956); assay: Drug uptake by human hepatic OATP2B1 transporter expressed in HEK293 cells at 1 uM relative to wild-type HEK293 cells; type: ADME, cell-based; conditions: HEK293 cells expressing human OATP2B1, read-out: FC; outline: as §1
T3 sequence (O94956 whole entry): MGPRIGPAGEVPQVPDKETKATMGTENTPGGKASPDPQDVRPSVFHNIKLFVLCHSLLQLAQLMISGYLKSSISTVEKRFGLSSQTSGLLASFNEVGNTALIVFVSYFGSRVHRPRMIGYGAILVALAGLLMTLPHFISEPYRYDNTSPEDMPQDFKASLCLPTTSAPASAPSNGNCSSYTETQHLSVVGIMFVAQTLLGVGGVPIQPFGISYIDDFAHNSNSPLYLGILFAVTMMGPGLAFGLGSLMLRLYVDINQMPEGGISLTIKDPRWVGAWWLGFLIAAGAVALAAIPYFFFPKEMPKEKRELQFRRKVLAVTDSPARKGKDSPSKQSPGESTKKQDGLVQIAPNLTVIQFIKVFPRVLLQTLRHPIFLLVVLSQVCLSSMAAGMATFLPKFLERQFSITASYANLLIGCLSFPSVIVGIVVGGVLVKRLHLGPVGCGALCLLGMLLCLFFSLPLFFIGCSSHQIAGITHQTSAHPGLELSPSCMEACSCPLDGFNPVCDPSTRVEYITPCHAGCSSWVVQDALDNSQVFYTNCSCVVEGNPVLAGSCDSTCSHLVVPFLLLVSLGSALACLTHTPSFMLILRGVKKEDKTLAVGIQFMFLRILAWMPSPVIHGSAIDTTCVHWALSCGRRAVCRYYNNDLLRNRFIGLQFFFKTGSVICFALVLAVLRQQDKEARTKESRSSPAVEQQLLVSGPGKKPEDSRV

[1] = Fraction unbound in human plasma at 0.5 ug/ml; type: ADME, cell-free
Outline: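 Unbound fraction in rat, dog or human plasma, measured at a drug concentration of 0.5 μg/mL.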

Hepatocyte = assay: Drug uptake in sandwich-cultured human hepatocytes assessed per mg of protein at 1 uM; type: ADME, cell-based
Outline: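 Rat or human hepatocytes were cultured in sandwich configuration with a Matrigel overlay and compound uptake was measured. Active uptake was assessed by inhibition with the pan-OATP inhibitor rifamycin SV. Rosuvastatin/pravastatin served as positive control and midazolam as negative control.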

| Structure (SMILES) | uptake ratio at 10 µM (OATP1B2) | uptake ratio at 10 µM (OATP1A4) | uptake ratio at 1 µM (OATP2B1) | fraction unbound at 0.5 ug/ml [1] | Drug uptake (Hepatocyte) |
| --- | --- | --- | --- | --- | --- |
| CC[C@H](C)C(=O)O[C@H]1C[C@H](O)C=C2C=C[C@H](C)[C@H](CC[C@@H](O)C[C@@H](O)CC(=O)O)[C@H]21 [PRAVASTATIN] | 7 | 1.8 | – | – | – |
| Cc1ncc2n1-c1ccc(Cl)cc1C(c1ccccc1F)=NC2 [MIDAZOLAM] | 1.3 | 0.82 | 0.8 | – | – |
| CC(C)c1nc(N(C)S(C)(=O)=O)nc(-c2ccc(F)cc2)c1/C=C/[C@@H](O)C[C@@H](O)CC(=O)O [ROSUVASTATIN] | – | 17.3 | 5.5 | 0.17 | 8 pmol/min/mg |
| Cc1ccc(CNC(=O)c2nn(-c3ccc(F)cc3)c(CC[C@@H](O)C[C@@H](O)CC(=O)O)c2C(C)C)cc1 | 2.6 | 3 | 2.1 | 0.051 | 7.8 pmol/min/mg |
| O=C([O-])C[C@H](O)C[C@H](O)CCn1c(-c2ccc(F)cc2)nc(C(=O)NCc2cccc(F)c2)c1C1CC1.[Na+] | 1.7 | 7.3 | 7.1 | 0.29 | 1.5 pmol/min/mg |
